From ChEMBL document CHEMBL4007452, “Discovery of an Orally Selective Inhibitor of Signal Transducer and Activator of Transcription 3 Using Advanced Multiple Ligand Simultaneous Docking” (J Med Chem, 2017)
Activity calls are given as the source filed them. The calls are words filed in the database; no cut-off is given here.

What was measured:
[1] = biological target: T1, Signal transducer and activator of transcription 3 (Homo sapiens, UniProt P40763); settings: 2.5 to 5 uM
[2] = biological target: T2, Signal transducer and activator of transcription 5B (Homo sapiens) (UniProt P51692); test: Binding affinity to STAT5B (unknown origin) after 30 mins by fluorescence polarization assay
T2 sequence (whole entry): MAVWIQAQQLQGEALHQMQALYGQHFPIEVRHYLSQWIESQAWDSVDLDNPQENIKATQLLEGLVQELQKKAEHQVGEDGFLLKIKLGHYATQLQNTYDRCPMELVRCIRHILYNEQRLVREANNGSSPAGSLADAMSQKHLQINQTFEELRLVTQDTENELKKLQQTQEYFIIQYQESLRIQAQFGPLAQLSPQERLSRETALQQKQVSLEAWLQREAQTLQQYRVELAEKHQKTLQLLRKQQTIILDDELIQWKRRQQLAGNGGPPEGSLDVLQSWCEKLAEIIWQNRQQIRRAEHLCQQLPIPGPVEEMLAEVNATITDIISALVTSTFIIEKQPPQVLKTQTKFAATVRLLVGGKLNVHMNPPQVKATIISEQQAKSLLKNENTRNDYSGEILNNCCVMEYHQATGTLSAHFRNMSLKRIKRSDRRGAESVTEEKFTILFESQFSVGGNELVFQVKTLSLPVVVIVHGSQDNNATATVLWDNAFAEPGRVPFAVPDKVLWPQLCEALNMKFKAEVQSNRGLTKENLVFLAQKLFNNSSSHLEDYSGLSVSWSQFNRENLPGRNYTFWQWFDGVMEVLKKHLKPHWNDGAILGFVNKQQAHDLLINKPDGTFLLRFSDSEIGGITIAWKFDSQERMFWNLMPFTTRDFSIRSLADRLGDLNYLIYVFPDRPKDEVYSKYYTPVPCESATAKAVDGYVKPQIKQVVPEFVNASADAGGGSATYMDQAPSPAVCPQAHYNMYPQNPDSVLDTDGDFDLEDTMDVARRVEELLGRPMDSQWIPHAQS
Method in brief: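 A competitive fluorescence polarization assay measured displacement of fluorescent phosphopeptide from the SH2 domain of purchased STAT1 or STAT5 protein, using the corresponding peptides.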

[3] = biological target: T3, Signal transducer and activator of transcription 5A (Homo sapiens) (UniProt P42229); test: Inhibition of STAT5 dimerization in human MDA-MB-231 cells assessed as inhibition of STAT5-STAT5 DNA binding activity at 5 uM after 24 hrs by EMSA; type: cell-based
T3 sequence (whole entry): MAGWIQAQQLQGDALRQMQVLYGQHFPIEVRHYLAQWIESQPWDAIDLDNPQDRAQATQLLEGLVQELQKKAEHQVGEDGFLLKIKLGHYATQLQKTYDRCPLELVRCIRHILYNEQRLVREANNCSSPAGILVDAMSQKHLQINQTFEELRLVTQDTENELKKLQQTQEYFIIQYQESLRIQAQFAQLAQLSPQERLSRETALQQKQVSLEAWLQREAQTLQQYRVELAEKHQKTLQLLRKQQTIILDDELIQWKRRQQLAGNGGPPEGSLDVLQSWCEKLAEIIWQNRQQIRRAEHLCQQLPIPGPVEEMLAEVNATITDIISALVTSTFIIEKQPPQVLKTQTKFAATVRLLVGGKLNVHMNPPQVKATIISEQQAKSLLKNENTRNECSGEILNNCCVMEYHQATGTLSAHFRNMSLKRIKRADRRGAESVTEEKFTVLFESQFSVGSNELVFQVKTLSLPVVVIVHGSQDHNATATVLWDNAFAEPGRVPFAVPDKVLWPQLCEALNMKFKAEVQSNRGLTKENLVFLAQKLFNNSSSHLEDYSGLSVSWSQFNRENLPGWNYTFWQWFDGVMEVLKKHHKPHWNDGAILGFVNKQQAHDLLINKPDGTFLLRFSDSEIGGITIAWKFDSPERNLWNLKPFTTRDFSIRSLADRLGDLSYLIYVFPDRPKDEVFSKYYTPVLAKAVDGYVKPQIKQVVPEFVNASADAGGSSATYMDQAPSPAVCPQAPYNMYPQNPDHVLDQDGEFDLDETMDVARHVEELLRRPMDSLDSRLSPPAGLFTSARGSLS
Method in brief: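 MDA-MB-231 cells were treated at 5 µM for 0-24 h before nuclear extract preparation. Extracts were incubated with biotin-labeled probe for 30 min at room temperature, then analysed by EMSA.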

[4] = AUC (0 to t) in Sprague-Dawley rat plasma at 10 mg/kg, po measured after 24 hrs by UPLC analysis; type: ADME, organism-based; set-up: time < 24 hr, dose 10 mg/kg, route oral
Method in brief: (§1)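 Rat plasma sampled from 2 min to 24 h after a single i.v. (1 mg/kg) or p.o. (10 mg/kg) dose. Parameters were derived from the concentration-time profiles. The bioanalytical method was validated to FDA guidelines for selectivity, linearity, LLOQ, accuracy, precision, recovery, matrix effect and stability.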

[5] = biological target: T1, Signal transducer and activator of transcription 3; settings: 2.5 to 5 uM; remark: listed apart in the source
MDA-MB-231 = test: Induction of SHP-1 expression in human MDA-MB-231 cells at 2.5 to 10 uM after 12 hrs by immunoblot analysis; type: functional, cell-based
Method in brief: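 MDA-MB-231 cells at 60–80% confluence were treated 12 h with 10% FBS at 2.5-10 µM or 2.5-5 µM, against a DMSO control. Whole-cell lysates were immunoblotted, with bands quantified as percent of control.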

[6] = AUC (0 to t) in Sprague-Dawley rat plasma at 1 mg/kg, iv measured after 24 hrs by UPLC analysis; type: ADME, organism-based; set-up: dose 1 mg/kg, time < 24 hr, route intravenous
Method in brief: as §1

Rattus norvegicus = test: AUMC (0 to infinity) in Sprague-Dawley rat plasma at 1 mg/kg, iv measured after 24 hrs by UPLC analysis; type: ADME, organism-based; settings: in vivo
Method in brief: as §1

[7] = Clearance in Sprague-Dawley rat plasma at 1 mg/kg, iv measured after 24 hrs by UPLC analysis; type: ADME, organism-based
Method in brief: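 Parameters were derived from the concentration-time profiles. The bioanalytical method was validated to FDA guidelines for selectivity, linearity, LLOQ, accuracy, precision, recovery, matrix effect and stability.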

Mus musculus = test: Toxicity in BALB/c nude mouse xenografted with human MDA-MB-231 cells assessed as spleen damage at 2.5 to 10 mg/kg, po qd administered for 32 days by H&E staining based light microscopy; type: organism-based; settings: in vivo, 768 h
Method in brief: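 6-week-old female athymic SPF BALB/c nude mice received 5 x 10^6 MDA-MB-231 cells s.c. in the flank. Oral treatment began once tumors reached about 100 mm3, with 8 mice per group and a saline vehicle control. […] Treatment lasted 32 days. Heart, liver, spleen, lung and kidney were fixed 48 h in 10% neutral-buffered formaldehyde, paraffin-embedded, cut at 5 µm, H&E-stained and examined by light microscopy.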

[8] = Cmax in Sprague-Dawley rat plasma at 10 mg/kg, po measured after 24 hrs by UPLC analysis; type: ADME, organism-based; set-up: dose 10 mg/kg, route oral
Method in brief: as §1

T1 sequence (P40763 whole entry): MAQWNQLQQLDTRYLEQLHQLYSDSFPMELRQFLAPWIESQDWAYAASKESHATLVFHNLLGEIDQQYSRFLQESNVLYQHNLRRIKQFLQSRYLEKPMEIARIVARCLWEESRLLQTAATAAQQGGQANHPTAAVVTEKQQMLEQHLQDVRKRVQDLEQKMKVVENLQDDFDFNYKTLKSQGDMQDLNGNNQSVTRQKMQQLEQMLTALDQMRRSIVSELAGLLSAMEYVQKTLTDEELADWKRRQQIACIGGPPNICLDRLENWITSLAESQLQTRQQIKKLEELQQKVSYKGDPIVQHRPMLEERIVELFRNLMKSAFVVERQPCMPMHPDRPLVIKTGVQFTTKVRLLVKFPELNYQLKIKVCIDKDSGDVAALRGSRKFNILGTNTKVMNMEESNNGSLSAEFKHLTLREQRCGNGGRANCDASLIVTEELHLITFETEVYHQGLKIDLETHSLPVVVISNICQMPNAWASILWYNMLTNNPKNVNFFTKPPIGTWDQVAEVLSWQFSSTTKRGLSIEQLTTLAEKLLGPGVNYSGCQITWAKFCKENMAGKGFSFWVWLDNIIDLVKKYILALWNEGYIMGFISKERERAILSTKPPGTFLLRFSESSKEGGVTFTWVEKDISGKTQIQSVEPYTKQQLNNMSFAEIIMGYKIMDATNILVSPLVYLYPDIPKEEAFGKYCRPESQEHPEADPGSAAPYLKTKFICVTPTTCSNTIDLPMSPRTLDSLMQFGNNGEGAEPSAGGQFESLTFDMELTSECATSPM

## NS(=O)(=O)c1cccc2c1C(=O)C=C(Nc1ccccc1N1CCNCC1)C2=O
[1]
  inhibition: Active
[2]
  Activity: inactive
[3]
  inhibition: inactive
[4]
  AUC(0-t) at 24 h: 850 ng·h/mL
[5]
  inhibition: Active
MDA-MB-231
  Activity: Active
[6]
  AUC(0-t) at 24 h: 189 ng·h/mL
Rattus norvegicus
  AUMC: 149 hr2.ng/ml
[7]
  clearance: 87.7 mL/min/kg
Mus musculus
  Activity: Non-Toxic
[8]
  Cmax: 540 ng/mL
